Among the data in ChEMBL document CHEMBL1122806 (J Med Chem, 1984) are Ka and Ki values, retold here.

Square brackets hold non-standard residues; d marks the D form. Peptide text beside a SMILES is read from it. Sta = CC(C)C[C@H](N)[C@@H](O)CC(=O)O

Assay [1] concerns the target Cytosol aminopeptidase (Sus scrofa) (UniProt P28839). The assay can be described thus: Compound was evaluated for the inhibition of Leucine aminopeptidase from porcine kidney and the inhibition constant (Ka) was determined which is the apparent Km in the presence of tripeptide after preincubating the enzyme and inhibitor.
The target in assay [2] is T1, Aminopeptidase N (Sus scrofa, UniProt P15145).
T1 sequence (P15145 whole entry): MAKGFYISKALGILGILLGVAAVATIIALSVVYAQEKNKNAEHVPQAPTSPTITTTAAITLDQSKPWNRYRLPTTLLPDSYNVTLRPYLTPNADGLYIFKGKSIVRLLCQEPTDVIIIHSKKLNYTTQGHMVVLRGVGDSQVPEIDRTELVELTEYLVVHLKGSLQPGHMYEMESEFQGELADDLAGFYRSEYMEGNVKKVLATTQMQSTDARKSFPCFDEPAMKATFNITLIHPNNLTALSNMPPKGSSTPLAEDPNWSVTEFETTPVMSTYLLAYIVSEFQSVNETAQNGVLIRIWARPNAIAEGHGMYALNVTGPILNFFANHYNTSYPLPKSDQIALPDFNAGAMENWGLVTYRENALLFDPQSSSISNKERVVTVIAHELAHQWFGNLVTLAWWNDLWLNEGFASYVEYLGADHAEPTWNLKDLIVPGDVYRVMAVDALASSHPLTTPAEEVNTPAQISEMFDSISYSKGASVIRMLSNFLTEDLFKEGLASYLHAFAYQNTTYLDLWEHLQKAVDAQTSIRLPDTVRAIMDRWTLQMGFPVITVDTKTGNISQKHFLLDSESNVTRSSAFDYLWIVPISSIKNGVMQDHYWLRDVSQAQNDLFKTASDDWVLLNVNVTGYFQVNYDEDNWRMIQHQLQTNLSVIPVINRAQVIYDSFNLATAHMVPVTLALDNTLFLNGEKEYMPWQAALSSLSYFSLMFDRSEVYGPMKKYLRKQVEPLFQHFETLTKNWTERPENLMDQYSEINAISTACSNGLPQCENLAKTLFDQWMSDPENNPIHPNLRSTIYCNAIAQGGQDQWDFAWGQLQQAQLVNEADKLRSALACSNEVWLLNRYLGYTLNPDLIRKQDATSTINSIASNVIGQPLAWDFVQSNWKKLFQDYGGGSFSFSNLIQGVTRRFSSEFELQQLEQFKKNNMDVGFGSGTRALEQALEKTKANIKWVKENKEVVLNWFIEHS
The assay is described as follows: Compound was evaluated for the inhibition of Aminopeptidase M (AP-M) and the inhibition constant was determined after preincubating the enzyme and inhibitor. Summed up: (§1)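 Initial rates came from reactions started by adding enzyme to substrate plus inhibitor. Final steady-state rates came after 15-20 min enzyme-inhibitor preincubation, with substrate added to start. Reaction velocities were analysed by Lineweaver-Burk plots.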

Assay [3] concerns the target T1, Aminopeptidase N. The assay can be described thus: Compound was evaluated for the inhibition of Aminopeptidase M (AP-M) from porcine kidney and the inhibition constant was determined after preincubating the enzyme and inhibitor. Summed up: as §1
Assay [4] addresses T1, Aminopeptidase N. The assay can be described thus: Effect of inhibitor structure on the slow binding inhibition of Aminopeptidase M from porcine kidney was determined and Ki was reported which is obtained by the equation Ki[k4/(k3 + k4)]. The procedure, abridged: as §1
For assay [5], the target named is T1, Aminopeptidase N. The assay can be described thus: Effect of inhibitor structure on the slow binding inhibition of Aminopeptidase M from porcine kidney was determined and the Ki was reported which is = k2/k1. The procedure, abridged: as §1
For assay [6], the target named is T1, Aminopeptidase N. The assay can be described thus: Effect of inhibitor structure on the slow binding inhibition of aminopeptidase M was determined and the Ki was reported which is = k2/k1. Summed up:
as §1

Assay [7] deals with T1, Aminopeptidase N. The assay is described as follows: Effect of inhibitor structure on the slow binding inhibition of aminopeptidase M was determined and Ki* was reported which is obtained by the equation Ki[k4/(k3 + k4)]. Summed up:
as §1

Chain of Cytosol aminopeptidase (Sus scrofa) (P28839 whole entry, looked up): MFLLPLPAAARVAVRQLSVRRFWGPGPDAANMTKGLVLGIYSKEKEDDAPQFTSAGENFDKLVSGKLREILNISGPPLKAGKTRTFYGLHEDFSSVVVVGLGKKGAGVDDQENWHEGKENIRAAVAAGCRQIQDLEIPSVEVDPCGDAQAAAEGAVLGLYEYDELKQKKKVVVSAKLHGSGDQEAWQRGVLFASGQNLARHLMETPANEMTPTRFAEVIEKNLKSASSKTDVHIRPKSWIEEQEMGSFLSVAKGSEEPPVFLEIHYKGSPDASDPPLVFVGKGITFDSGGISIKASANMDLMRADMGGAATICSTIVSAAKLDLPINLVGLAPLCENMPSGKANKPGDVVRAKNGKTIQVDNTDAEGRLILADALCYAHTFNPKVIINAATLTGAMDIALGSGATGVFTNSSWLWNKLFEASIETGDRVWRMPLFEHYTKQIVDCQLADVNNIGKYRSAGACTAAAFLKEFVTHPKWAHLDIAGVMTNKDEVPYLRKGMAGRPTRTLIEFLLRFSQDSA

As to `CC(C)C[C@H](N)[C@@H](O)CC(=O)N[C@H](C(=O)N[C@H](C(=O)N[C@@H](CC(=O)O)C(=O)O)C(C)C)C(C)C` (H-[Sta]VVD-OH), the Ka in assay [1] is 0.0057.

As for `CC(C)C[C@H](NC(=O)[C@@H](O)[C@H](N)CC(C)C)C(=O)O`, at Aminopeptidase N [2], the affinity corresponds to a Ki of 11.8 µM.

As for `CC(C)CCNC(=O)[C@H](O)[C@@H](N)Cc1ccccc1`, the values for the Ki on Aminopeptidase N [3], on Aminopeptidase N [4] and at Aminopeptidase N [5] were 16.3 µM, 16 µM and 16 µM, respectively.

Turning to `CC(C)C[C@@H](N)CC(=O)N[C@H](C(=O)N[C@H](C(=O)N[C@@H](CC(=O)O)C(=O)O)C(C)C)C(C)C`, on Aminopeptidase N [2], the Ki worked out at 25 µM.

For `CC(C)CCNC(=O)[C@@H](NC(=O)[C@@H](NC(=O)[C@H](O)[C@@H](N)CC(C)C)C(C)C)C(C)C`, the Ki at Aminopeptidase N [2] came to 0.18 µM.

Consider `CC(C)CC(N)C(O)C(=O)NC(C(=O)NC(CC(=O)O)C(=O)O)C(C)C` (stereo unspecified), for which the Ki on Aminopeptidase N [6] is 40 µM; on Aminopeptidase N [7] it was 0.9 µM; at Aminopeptidase N [2] it was 0.94 µM.

`CC(C)CCNC(=O)[C@@H](NC(=O)[C@@H](NC(=O)C[C@H](O)[C@@H](N)CC(C)C)C(C)C)C(C)C` had an inhibition constant (Ki) at Aminopeptidase N [3] of 1000 µM.

Usually Ki stands for a measure of affinity in units of concentration, obtained from inhibition or displacement.
